Activity calls are given as the source filed them. The rule behind the calls is not given here.
What was measured:
HL-60 = experiment: Antiproliferative activity against human HL60 cells; type: functional, cell-based
Summary of the method: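 Human myeloid leukemia HL-60 cells; antiproliferative IC50 (µM) by a previously described protocol, each series repeated independently at least two to three times.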

Tubulin (Homo sapiens) [1] = target: T1, Tubulin (Homo sapiens) (UniProt P68371+Q9H4B7+P0DPH7+P68366+Q13509+Q71U36+P04350+Q3ZCM7+P07437+P68363+Q9BQE3+Q6PEY2+Q13885+Q9BVA1+Q9BUF5); experiment: Inhibition of tubulin polymerization at 10 ug/ml; type: protein-complex assay
Summary of the method: (§1)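 Kit-based tubulin assembly assay with compounds dissolved in DMSO. All components go into wells held at 0 °C and a baseline is set at 340 nm. Assembly is read at 0 °C and then at 37 °C. Results are percent inhibition against a vehicle control at each tested concentration.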

Tubulin (Homo sapiens) [2] = target: T1, Tubulin (Homo sapiens); experiment: Inhibition of tubulin polymerization at 20 ug/ml; type: protein-complex assay
Tubulin (Homo sapiens) [3] = target: T1, Tubulin (Homo sapiens); experiment: Inhibition of tubulin polymerization at 1 ug/ml; type: protein-complex assay; summary of the method: as §1
Tubulin (Homo sapiens) [4] = target: T1, Tubulin (Homo sapiens); experiment: Inhibition of tubulin polymerization at 3 ug/ml; type: protein-complex assay; summary of the method: as §1

IC50 (HL-60) [µM] | further results | Structure (SMILES)
> 20 |  | CCOC(=O)c1ccc(Oc2ccc(C#N)cc2)cc1
> 20 |  | CCOC(=O)c1ccc(Oc2ccc(OC)cc2)cc1
> 20 |  | COc1ccc(Oc2c(OC)cccc2OC)cc1F
3.5 | inhibition (Tubulin (Homo sapiens) [1]): 12.5% | CCOC(=O)c1ccc(Oc2ccc(OC)c(F)c2)cc1
> 20 |  | COC(=O)c1ccc(Oc2ccc(OC)cc2)c([N+](=O)[O-])c1
1.5 | inhibition (Tubulin (Homo sapiens) [1]): 5.5%; inhibition (Tubulin (Homo sapiens) [2]): 13.3% | CCOC(=O)c1ccc(Oc2ccc(OC)c(OC)c2)cc1O
> 20 |  | COC(=O)c1ccc(Oc2ccc(OC)cc2)c(I)c1
0.34 | inhibition (Tubulin (Homo sapiens) [1]): 96.3%; inhibition (Tubulin (Homo sapiens) [3]): 40%; inhibition (Tubulin (Homo sapiens) [4]): 74.6% | COc1ccc(S(=O)(=O)Nc2cccnc2Nc2ccc(O)cc2)cc1 [ABT-751]
5.62 | Activity (Tubulin (Homo sapiens) [1]): inactive | COC(=O)c1ccc(Oc2ccc(OC)c(OC)c2)c(I)c1
> 20 |  | COC(=O)c1cccc(Oc2ccc(C#N)cc2)c1
> 30 |  | CCOC(=O)c1ccc(Oc2ccc(F)c(F)c2)cc1
> 20 |  | CCOC(=O)c1ccc(Oc2ccc(Cl)cc2)cc1
> 30 |  | COc1ccc(Oc2ccc(C(=O)N(C)OC)cc2)cc1F
> 20 |  | CCOC(=O)c1ccc(Oc2ccc(N(C)C)cc2)cc1
> 30 |  | CCOC(=O)c1ccc(Oc2ccc(F)c(F)c2)cc1O
> 30 |  | CCOC(=O)c1ccc(Oc2ccc(OC)c(F)c2)cc1O
> 20 |  | CCOC(=O)c1ccc(Oc2ccc(OC)c(OC)c2)cc1
14.1 | inhibition (Tubulin (Homo sapiens) [1]): 8.7% | COc1ccc(Oc2ccc(C(=O)NC3CC3)cc2)cc1F
> 20 |  | COC(=O)c1cccc(Oc2ccc(N(C)C)cc2)c1
> 20 |  | COC(=O)c1ccc(Oc2ccc(OC)c(OC)c2)c(N)c1
> 30 |  | CCOC(=O)c1ccc(Oc2ccc(N(C)C)cc2)cc1O
20.6 |  | COc1ccc(Oc2ccc(C(=O)NCCc3ccccc3)cc2)cc1F
> 20 |  | COC(=O)c1ccc(Oc2ccc(OC)c(OC)c2)c([N+](=O)[O-])c1
11.4 | inhibition (Tubulin (Homo sapiens) [1]): 12.5% | COc1cccc(OC)c1Oc1ccc(N(C)C)cc1
> 30 |  | CCOC(=O)c1ccc(Oc2ccc(OC)cc2)cc1O
> 20 |  | COC(=O)c1cccc(Oc2ccc(OC)c(F)c2)c1
> 20 |  | COc1cccc(OC)c1Oc1ccc(C#N)cc1
> 20 |  | COC(=O)c1cccc(Oc2ccc(OC)cc2)c1
> 20 |  | COC(=O)c1ccc(Oc2ccc(OC)cc2)c(N)c1
> 30 |  | COc1ccc(Oc2ccc(C(=O)O)cc2)cc1F
